Experimental data published in ChEMBL document CHEMBL1122517, “2-Phenylindoles. Relationship between structure, estrogen receptor affinity, and mammary tumor inhibiting activity in the rat” (1984).
Values joined by “and” are separate entries in the source; they are usually repeats but may differ in a detail not shown here. Equal values may be shown once.

Experiments:
Rattus norvegicus [1] = species on record: Rattus norvegicus; assay: Number of DMBA-induced mammary carcinoma tumors in rats at 2.8 mg dose; assay type: functional
Summary of the method: (§1)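 DMBA-induced tumors in Sprague-Dawley rats, entered when tumor area exceeded 140 mm². Dose per kg was given sc in olive oil, daily Monday to Thursday with a double dose Friday. Tumors were measured by calipers twice weekly. Tumor number was counted at the start of the test. Complete remission meant the tumor was no longer palpable. Partial remission meant reduction to ≤50% of initial size. New tumor appearance was recorded.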

Rattus norvegicus [2] = species on record: Rattus norvegicus; assay: Change in DMBA-induced mammary carcinoma tumor area in rats at 2.8 mg dose; -39-458; assay type: functional
Summary of the method: (§2)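 Female Sprague-Dawley rats got one 20 mg DMBA dose by gavage at 50 days old and were palpated twice weekly from day 30. Rats were randomized once tumor area exceeded 140 mm². Dose (per kg) was given sc in olive oil, once daily Monday to Thursday and doubled on Friday. Tumor area was taken from caliper measurements of two perpendicular axes, twice weekly. Change per animal is given as median % and range.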

Rattus norvegicus [3] = species on record: Rattus norvegicus; assay: Partial remission (%) of DMBA-induced mammary carcinoma tumors in rats at 2.8 mg dose; assay type: functional
Summary of the method: (§3)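 Female Sprague-Dawley rats, 50 days old, given a single 20 mg DMBA dose in 1 mL olive oil by gavage. Rats were palpated twice weekly from day 30, and those without tumors by day 70 were discarded. Rats were randomized once tumor area exceeded 140 mm². Drug dose was per kg in olive oil (1 mL/kg) sc, single dose Mon–Thu and double dose Fri. Tumor area (caliper, two perpendicular axes) and body weight were measured twice weekly.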

Rattus norvegicus [4] = species on record: Rattus norvegicus; assay: Change in body weight of DMBA-induced mammary carcinoma tumor bearing rats at 2.8 mg dose; assay type: functional
Summary of the method: (§4)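 DMBA-induced tumor-bearing Sprague-Dawley rats (20 mg DMBA by gavage at 50 days old), randomized when tumor area exceeded 140 mm². Dose per kg was given sc in olive oil, single dose daily Monday to Thursday, double dose Friday. Body weight was measured twice weekly. Read-out was % change in body weight.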

Rattus norvegicus [5] = species on record: Rattus norvegicus; assay: Percent progressive DMBA-induced mammary carcinoma tumors in rats at 2.8 mg dose; assay type: functional; summary of the method: as §3
Rattus norvegicus [6] = species on record: Rattus norvegicus; assay: Percent unchanged DMBA-induced mammary carcinoma tumors in rats at 2.8 mg dose; assay type: functional; summary of the method: as §3
Rattus norvegicus [7] = species on record: Rattus norvegicus; assay: Formation of new DMBA-induced mammary carcinoma tumors in rats at 2.8 mg dose; assay type: functional; summary of the method: as §1
[8] = molecular target: T1, Estrogen receptor (Mus musculus) (UniProt O08537+P19785); assay: Percentage inhibition of uterotrophic activity at 25 ug dose; assay type: functional
T1 sequence (O08537 whole entry, looked up): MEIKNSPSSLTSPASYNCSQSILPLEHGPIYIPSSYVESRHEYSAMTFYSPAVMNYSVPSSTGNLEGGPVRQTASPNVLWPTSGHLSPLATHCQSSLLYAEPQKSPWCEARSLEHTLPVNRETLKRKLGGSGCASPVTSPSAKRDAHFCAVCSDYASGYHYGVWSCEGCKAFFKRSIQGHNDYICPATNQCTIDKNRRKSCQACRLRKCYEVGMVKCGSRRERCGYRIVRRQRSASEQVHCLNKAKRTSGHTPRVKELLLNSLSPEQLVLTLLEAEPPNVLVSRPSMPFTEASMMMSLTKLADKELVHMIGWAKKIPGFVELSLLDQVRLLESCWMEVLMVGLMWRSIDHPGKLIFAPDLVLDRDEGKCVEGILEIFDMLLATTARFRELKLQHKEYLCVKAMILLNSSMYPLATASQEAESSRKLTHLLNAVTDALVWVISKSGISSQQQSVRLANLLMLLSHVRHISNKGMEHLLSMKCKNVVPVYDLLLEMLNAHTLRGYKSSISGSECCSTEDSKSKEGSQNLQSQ
T1 sequence (P19785 whole entry, looked up): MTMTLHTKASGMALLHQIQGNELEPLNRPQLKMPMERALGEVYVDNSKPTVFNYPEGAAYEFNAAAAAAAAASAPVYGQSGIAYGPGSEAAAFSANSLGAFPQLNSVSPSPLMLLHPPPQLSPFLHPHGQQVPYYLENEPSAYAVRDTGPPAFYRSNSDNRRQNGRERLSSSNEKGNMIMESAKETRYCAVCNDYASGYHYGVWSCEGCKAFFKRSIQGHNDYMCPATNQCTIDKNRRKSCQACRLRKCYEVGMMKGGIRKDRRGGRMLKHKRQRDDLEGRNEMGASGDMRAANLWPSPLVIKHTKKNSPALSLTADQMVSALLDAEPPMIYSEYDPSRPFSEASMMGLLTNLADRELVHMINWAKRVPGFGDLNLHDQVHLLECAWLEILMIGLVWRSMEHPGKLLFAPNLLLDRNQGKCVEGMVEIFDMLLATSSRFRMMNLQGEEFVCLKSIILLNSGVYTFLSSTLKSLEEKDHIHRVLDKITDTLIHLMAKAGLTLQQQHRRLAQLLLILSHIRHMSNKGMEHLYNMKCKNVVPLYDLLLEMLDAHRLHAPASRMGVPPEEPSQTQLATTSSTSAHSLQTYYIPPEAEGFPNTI
Summary of the method: (§5)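 Antiuterotrophic test in immature 19-day-old female NMRI mice (n=10), dosed sc on 3 consecutive days with 0.4 µg estrone per animal per day plus compound in olive oil. Uterine dry weight/body weight ×100 was read 24 h after the last dose. Inhibition % = 100 − [(E_S,T − E_V)/(E_S − E_V)]×100.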

[9] = molecular target: T1, Estrogen receptor (Mus musculus); assay: Percentage inhibition of uterotrophic activity at 125 ug dose; assay type: functional; summary of the method: as §5
Rattus norvegicus [10] = species on record: Rattus norvegicus; assay: Number of DMBA-induced mammary carcinoma tumors in rats at 1.8 mg dose; assay type: functional; summary of the method: as §1
Rattus norvegicus [11] = species on record: Rattus norvegicus; assay: Change in body weight of DMBA-induced mammary carcinoma tumor bearing rats at 1.8 mg dose; assay type: functional; summary of the method: as §4
Rattus norvegicus [12] = species on record: Rattus norvegicus; assay: Percent progressive DMBA-induced mammary carcinoma tumors in rats at 1.8 mg dose; assay type: functional; summary of the method: as §3
[13] = molecular target: T1, Estrogen receptor (Mus musculus); assay: Uterotrophic activity in mice as uterus dry weight (mg)/body weight (g) *100 at 25 ug dose; assay type: functional, tissue-based
Summary of the method: (§6)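 Immature 19-day-old female NMRI mice, groups of 10. Compound dose per animal in olive oil (50 µL) sc on 3 consecutive days. Mice were killed 24 h after the last injection. Uteri were Bouin-fixed 20 h, cleaned, washed with alcoholic LiCl, and dried at 100 °C for 24 h. Effect = uterine dry weight (mg)/body weight (g) ×100; mean ± SD.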

Rattus norvegicus [14] = species on record: Rattus norvegicus; assay: Formation of new DMBA-induced mammary carcinoma tumors in rats at 1.8 mg dose; assay type: functional; summary of the method: as §1
[15] = molecular target: T1, Estrogen receptor (Mus musculus); assay: Anti-uterotrophic activity in mice as uterus dry weight (mg)/body weight (g) *100 at 25 ug dose; assay type: functional, tissue-based
Summary of the method: (§7)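 Immature female NMRI mice, 19 days old, groups of 10, given sc injections on 3 consecutive days. Each injection held 0.4 μg estrone plus the indole dose per animal, in olive oil (50 μL). Killed 24 h after the last injection. Uteri were fixed in Bouin solution, washed, and dried 24 h at 100 °C. Read-out was uterine dry weight (mg)/body weight (g) × 100, mean ± SD.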

[16] = molecular target: T1, Estrogen receptor (Mus musculus); assay: Uterotrophic activity in mice as uterus dry weight (mg)/body weight (g) *100 at 5 ug dose; assay type: functional, tissue-based; summary of the method: as §6
Rattus norvegicus [17] = species on record: Rattus norvegicus; assay: Percent unchanged DMBA-induced mammary carcinoma tumors in rats at 1.8 mg dose; assay type: functional; summary of the method: as §3
Rattus norvegicus [18] = species on record: Rattus norvegicus; assay: Change in DMBA-induced mammary carcinoma tumor area in rats at 1.8 mg dose; -75-656; assay type: functional; summary of the method: as §2
[19] = molecular target: T1, Estrogen receptor (Mus musculus); assay: Anti-uterotrophic activity in mice as uterus dry weight (mg)/body weight (g) *100 at 1 ug dose; assay type: functional, tissue-based; summary of the method: as §7
[20] = molecular target: T1, Estrogen receptor (Mus musculus); assay: Uterotrophic activity in mice as uterus dry weight (mg)/body weight (g) *100 at 1 ug dose; assay type: functional, tissue-based; summary of the method: as §6
[21] = molecular target: T1, Estrogen receptor (Mus musculus); assay: Anti-uterotrophic activity in mice as uterus dry weight (mg)/body weight (g) *100 at 125 ug dose; assay type: functional, tissue-based; summary of the method: as §7
[22] = molecular target: T1, Estrogen receptor (Mus musculus); assay: Anti-uterotrophic activity in mice as uterus dry weight (mg)/body weight (g) *100 at 5 ug dose; assay type: functional, tissue-based; summary of the method: as §7
[23] = molecular target: T1, Estrogen receptor (Mus musculus); assay: Uterotrophic activity in mice as uterus dry weight (mg)/body weight (g) *100 at 125 ug dose; assay type: functional, tissue-based; summary of the method: as §6
Rattus norvegicus [24] = species on record: Rattus norvegicus; assay: Partial remission (%) of DMBA-induced mammary carcinoma tumors in rats at 1.8 mg dose; assay type: functional; summary of the method: as §1

CC/C(=C(\c1ccccc1)c1ccc(OCCN(C)C)cc1)c1ccccc1.O=C(O)CC(O)(CC(=O)O)C(=O)O [TAMOXIFEN CITRATE]
No. of tumors (Rattus norvegicus [1]): 34
Change of tumor area (Rattus norvegicus [2]): -39%
Partial remission (Rattus norvegicus [3]): 7%
Change of body weight (Rattus norvegicus [4]): 0
Progressed tumors (Rattus norvegicus [5]): 53
Static remission (Rattus norvegicus [6]): 27%
New tumors (Rattus norvegicus [7]): 26

CCn1c(-c2ccc(OC(C)=O)cc2)c(C)c2cc(OC(C)=O)ccc21 [ZINDOXIFENE]
inhibition [8]: 45%
inhibition [9]: 25% and 46%
No. of tumors (Rattus norvegicus [10]): 33
Change of body weight (Rattus norvegicus [11]): 1%
Progressed tumors (Rattus norvegicus [12]): 55%
Uterotrophic effect [13]: 17.9 and 21
New tumors (Rattus norvegicus [14]): 25
Anti-uterotrophic effect [15]: 53.5 and 33.5
Uterotrophic effect [16]: 14.1 and 19.6
Static tumors (Rattus norvegicus [17]): 14%
Change of tumor area (Rattus norvegicus [18]): -75%
Anti-uterotrophic effect [19]: 38.5 and 51.1
Uterotrophic effect [20]: 16.4
Anti-uterotrophic effect [21]: 37.8 and 33
Anti-uterotrophic effect [22]: 46.3 and 50.4
Uterotrophic effect [23]: 19.5 and 30.5
Partial remission (Rattus norvegicus [24]): 12%
